According to paper PMC9661475 (Journal of Medicinal Chemistry, 2022):

Experiments:
[1] = system: EV-D68 strain STL-2014-12; assay: CPE reduction assay, EV-D68 STL-2014-12 in RD cells; type: cell-based, Enterovirus D68; settings: for EC50: Enterovirus D, EVD68, RD, CPE assay, anti-EV-D68 activity; for anti-EV-D68 activity: running text on series 1 SAR
[2] = Pharmacokinetic study in SD rats; type: in vivo; settings: male, rat, plasma, iv, 1 mg/kg
Summary of the method: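 Male SD rats (6–9 or 6–8 weeks old, depending on compound; n = 3) received a single iv dose of 1 mg/kg. The vehicle was 5% DMSO/5% Solutol HS-15/90% water or 5% DMSO/95% HP-β-CD in water. Jugular blood was taken into heparin at 0.083, 0.25, 0.5, 1, 2, 4, 6 and 24 h. Plasma, obtained by centrifugation at about 4 °C, was assayed by LC-MS/MS.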

[3] = Liver microsome stability assay, rat; type: in vitro ADME; settings: liver microsomes
Summary of the method: (§1)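 Test compound (1 μM final) was incubated at 37 °C with rat, beagle dog or human liver microsomes (0.5 mg/mL protein) and 1 mM NADPH, with a parallel no-NADPH control. Aliquots were quenched at 0, 5, 15, 30 and 60 min in solution containing internal standard, centrifuged at 4 °C and analysed by LC-MS/MS. t1/2 and intrinsic clearance were derived from compound depletion.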

[4] = Liver microsome stability assay, dog; type: in vitro ADME; settings: beagle, liver microsomes
Summary of the method: as §1

[5] = Liver microsome stability assay, human; type: in vitro ADME; settings: liver microsomes
Summary of the method: as §1

various EV-D68 strains = assay: CPE assay, various EV-D68 strains; type: cell-based; settings: Enterovirus D, EVD68
Summary of the method: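 RD cells (DMEM, 10% FBS, 37 °C, 5% CO2) were seeded at 1.5 × 10^4/well and grown for 24 h. They were infected with 100 TCID50 of strain STL-2014-12, US/KY/14-18953, US/MO/14-18947 or Fermon, plus test compound in 3-fold dilutions (0.01–200 μM) or DMSO, for 72 h at 37 °C. ATP was read by CellTiter-Glo luminescence and normalised to uninfected and infected controls. EC50 is the concentration giving a 50% ATP increase.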

EV-D68 [6] = assay: Time of drug addition assay; type: cell-based, Enterovirus D68; settings: 2 μM, RD cells, 0.01 MOI, viral load by qRT-PCR
EV-D68 virions [7] = assay: Thermoprotection assay; set-up: species or system Enterovirus D68; settings: 12.5 μM, heated 2 min, TCID50
Summary of the method: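 Virus (2 × 10^6 PFU/ml) was preincubated with test compound (12.5 μM) or DMSO for 30 min at 33 °C. It was then heated for 2 min at 37–59 °C and rapidly cooled to 4 °C. Residual titre was measured by TCID50 on RD cells: 10-fold virus dilutions, CPE scored after 72 h, Reed–Muench calculation.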

EV-D68 VP1 expression [8] = assay: Western blot assay of viral VP1 in RD cells; type: cell-based, Enterovirus D68; settings: EV-D68-infected RD cells, MOI 0.01, 12 hpi
Summary of the method: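 RD cells (8.0 × 10^4 per well) were seeded and infected after 24 h with EV-D68 at MOI 0.01, with gradient-diluted test compound or DMSO, for 1.5 h. Cells were lysed in RIPA at 12 hpi. Equal protein was run on 10% SDS-PAGE, transferred to PVDF and blocked with 5% skim milk. Blots were probed with anti-EV-D68 and tubulin antibodies, then HRP secondaries, with ECL detection.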

EV-D68 VP1 expression [9] = assay: Immunofluorescence assay of viral VP1 in RD cells; type: cell-based, Enterovirus D68; settings: EV-D68-infected RD cells, MOI 1, 12 h
Summary of the method: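 RD cells were infected with EV-D68 at MOI 1 in the presence of test compound for 12 h. They were then fixed with 4% formaldehyde for 30 min, permeabilized with 0.1% Triton X-100 for 30 min and blocked with 5% bovine serum. Staining used rabbit anti-VP1 with an Alexa-546 secondary and 1 μM Hoechst33342 for nuclei, followed by fluorescence microscopy imaging.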

EV-D68 [10] = assay: Plaque formation assay in RD cells; type: cell-based, Enterovirus D68; settings: concentration of 1 μM
Summary of the method: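 RD cells grown overnight received serially diluted virus stock plus test compound for 1.5 h. The supernatant was then removed and replaced with a 2× DMEM overlay containing 2% low-melting agarose.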

EV-D68 virions [11] = assay: Particle stability thermal release assay; set-up: species or system Enterovirus D68; settings: 10 μg/mL, 1.5 μg purified EV-D68, SYTO9
Summary of the method: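 Test compound (10 μg/mL) or DMSO was mixed with 1.5 μg EV-D68 and SYTO9 nucleic-acid dye, at 5% DMSO. The mixture was held at 33 °C for 15 min, then ramped from 25 to 99 °C. Fluorescence was recorded in triplicate at 1 °C steps, and melting temperature was taken from the negative first-derivative curve.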

## Nc1ccc(-c2ccc3ncc(-c4noc(C(F)(F)F)n4)cc3c2)cc1 [Compound 19, 4-(3-(5-(Trifluoromethyl)-1,2,4-oxadiazol-3-yl)quinolin-6-yl)aniline]
[1]; EC50 ratio, STL-2014-12
  increase in antiviral potency compared to compound 15: ~10 fold
[2]
  clearance at 24 h: 64 ± 13.1 mL/min/kg
[3]
  CLint scaled at 1 h, 1 µM: 61.2 mL/min/kg
[4]
  CLint scaled at 1 h, 1 µM: 116 mL/min/kg
[5]
  CLint scaled at 1 h, 1 µM: 10.8 mL/min/kg
Various EV-D68 strains
  EC50: 0.05 to 0.1 µM
EV-D68 [6]
  antiviral activity, drug added after 1 hpi (phases II and IV): antiviral activity disappeared
  antiviral activity, drug added at 0–1 h (phase I) and 0–14 h (phase III): significant antiviral activity
EV-D68 virions [7]
  thermal inactivation of virus at 55 °C: significantly reduce the thermal inactivation
  virus activity at 57 °C: maintained certain virus activity

## CCCc1ccc(-c2ccc3ncc(C(=O)OCC)cc3c2)cc1 [Compound 10, Ethyl 6-(4-Propylphenyl)quinoline-3-carboxylate]
[1]
  EC50: > 10 µM

## CCOC(=O)c1cnc2ccc(-c3cccc(N)c3)cc2c1 [Compound 11, Ethyl 6-(3-Aminophenyl)quinoline-3-carboxylate]
[1]
  EC50: > 10 µM

## Cl.Nc1ccc(-c2ccc3ncc(-c4noc(C(F)(F)F)n4)cc3c2)cc1 [19·HCl, 4-(3-(5-(Trifluoromethyl)-1,2,4-oxadiazol-3-yl)quinolin-6-yl)aniline Hydrochloride]
EV-D68 VP1 expression [8]
  expression level of viral VP1: significantly inhibited the expression level of viral VP1 in a dose-dependent manner
EV-D68 VP1 expression [9]
  expression level of viral VP1: significantly inhibited the expression level of viral VP1 in a dose-dependent manner
EV-D68 [10]
  replication of EV-D68 virus particles (plaque formation): significantly inhibited the replication of EV-D68 virus particles

## Cc1cc(CCCOc2c(C)cc(-c3noc(C(F)(F)F)n3)cc2C)on1 [Pleconaril, pleconaril, reference compound]
EV-D68 [6]
  antiviral activity, drug added after 1 hpi (phases II and IV): same experimental results
  antiviral activity, drug added at 0–1 h (phase I) and 0–14 h (phase III): same experimental results
EV-D68 virions [7]
  thermal inactivation of virus at 55 °C: significantly reduce the thermal inactivation
EV-D68 virions [11]
  protection against viral particles (PaSTRy): almost no protection

## CCOC(=O)c1cnc2ccc(-c3cn[nH]c3)cc2c1 [Compound 17, Ethyl 6-(1H-Pyrazol-4-yl)quinoline-3-carboxylate]
[1]
  anti-EV-D68 activity: complete loss of activity

## CCOC(=O)c1cnc2ccc(-c3ccc(C(N)=O)cc3)cc2c1 [Compound 18, Ethyl 6-(4-Carbamoylphenyl)quinoline-3-carboxylate]
[1]
  anti-EV-D68 activity: inactivation

## CCc1nc(-c2cnc3ccc(-c4ccc(N)cc4)cc3c2)no1.Cl [Compound 21·HCl, 4-(3-(5-Ethyl-1,2,4-oxadiazol-3-yl)quinolin-6-yl)aniline Hydrochloride]
[2]
  clearance at 24 h: 106 ± 10 mL/min/kg
EV-D68 VP1 expression [8]
  expression level of viral VP1: significantly inhibited the expression level of viral VP1 in a dose-dependent manner
EV-D68 VP1 expression [9]
  expression level of viral VP1: significantly inhibited the expression level of viral VP1 in a dose-dependent manner
EV-D68 [10]
  replication of EV-D68 virus particles (plaque formation): significantly inhibited the replication of EV-D68 virus particles
